In the library only some 3.2% were active in any assay of this set; here they are far more common.
PRMT1 inh: inhibitors of human PRMT1; recombinant PRMT1, activity-based probe fluorescence polarization; inhibition, % at 2.79 µM; hit rate 1.3% among 370,000;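 active = inhibition above about 21% made by adding two undisclosed values, limit read from the data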
DAGLB inhibitor: diacylglycerol lipase beta (human) inhibition | Q8NCG7 | hit rate 0.059% among 340,000 | AID 504411 | HEK293T DAGLB membrane lysate, EnzChek fluorogenic substrate | inhibition, % at 5.17 µM; in the data active = inhibition above about 34%;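 also: 0% = enzyme with vehicle and 100% = wells lacking enzyme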
LEDGF integ inh: blocks HIV-1 LEDGF/p75-dependent DNA integration; TR-FRET IN-LEDGF/p75 DNA integration, Eu/Cy5; inhibition, % at 3.7 µM; hit rate 0.64% among 370,000; AID 743269;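 active = inhibition above the screen-wide mean plus 3 SD, cut at about 13% in these data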;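 also: signal is the Cy5 over europium emission ratio at 671 and 618 nm; 0% = plate median of compound wells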
rCAG binder: molecules binding r(CAG) RNA repeats. r(CAG) RNA repeat, TO-PRO-1 dye displacement fluorescence. inhibition, % at 3 µM. hit rate 1.3% among 370,000. AID 651821;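 active = inhibition above the plate cutoff, the mean of all test compounds on that plate plus 3 SD, cut at about 35% in these data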;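 also: 0% = DMSO alone and 100% = 100 µM mitoxantrone as full dye displacement; higher means more dye released from RNA so lower well fluorescence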
mABHD4 FP: ABHD4 (mouse) inhibition, primary FP screen. Q8VD66. purified mABHD4, FP-Rh probe fluorescence polarization. inhibition, % at 8.92 µM. hit rate 0.54% among 370,000;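 active = inhibition exceeding the mean over every tested compound plus 3 SD, cut at about 30% in these data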;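 also: 0% = plate median of compound wells and 100% = S159A mutant with DMSO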
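Doses – 8.92 µM, single dose · Material – wild-type mouse ABHD4 protein · Replication – single well per compound (singlicate) · Measure – percent inhibition of probe binding, normalized to plate controls · Schedule – 45 min compound pre-incubation plus 60 min probe step, 25 °C · Detection – fluorescence polarization with parallel and perpendicular emission, 525/598 nm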
HTRA1 inh: inhibitors of human serine peptidase HTRA1; Q92743; recombinant HTRA1, FP-rhodamine activity-based probe, fluorescence polarization; inhibition, % at 5.96 µM; hit rate 0.5% among 340,000; AID 504803; in the data active = inhibition above about 36%;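 also: 0% = enzyme with DMSO and 100% = wells lacking enzyme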
Target sequence (Q92743 whole entry, looked up): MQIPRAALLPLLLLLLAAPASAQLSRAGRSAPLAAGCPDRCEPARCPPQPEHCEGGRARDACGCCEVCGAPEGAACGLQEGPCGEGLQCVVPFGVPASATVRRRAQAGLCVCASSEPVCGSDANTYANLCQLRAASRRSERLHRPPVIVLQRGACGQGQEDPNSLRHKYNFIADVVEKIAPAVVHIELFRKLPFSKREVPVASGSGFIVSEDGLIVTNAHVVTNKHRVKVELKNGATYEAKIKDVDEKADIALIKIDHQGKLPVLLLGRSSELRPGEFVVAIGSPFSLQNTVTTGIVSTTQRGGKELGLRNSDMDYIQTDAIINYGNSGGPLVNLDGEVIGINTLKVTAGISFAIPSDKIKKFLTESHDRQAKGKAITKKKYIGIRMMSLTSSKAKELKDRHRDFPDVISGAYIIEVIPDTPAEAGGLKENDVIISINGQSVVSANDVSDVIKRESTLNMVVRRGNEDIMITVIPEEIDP
rCAG binder conf: r(CAG) RNA repeat binding, confirmation. shares compounds with rCAG binder. TO-PRO-1 dye displacement fluorescence. inhibition, % at 3 µM. hit rate 70% among 4,300. AID 652065;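 active = inhibition above a per-plate cutoff, the mean inhibition of sample wells plus 3 SD, cut at about 35% in these data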;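 also: loss of TO-PRO-1 fluorescence as compound displaces dye from 1x1 AA loop RNA; 0% = DMSO only wells and 100% = 100 µM mitoxantrone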
dCAG dye counter: DNA CAG dye complex inhibition counter-screen; shares compounds with rCAG binder; d(CAG) DNA oligo TO-PRO-1 dye displacement, fluorescence; inhibition, % at 3 µM; hit rate 94% among 4,300; AID 652068;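 active = inhibition above its plate's cutoff, the mean test-well inhibition plus 3 SD, cut at about 4.8% in these data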;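 also: 0% = DNA dye mix with DMSO and 100% = 100 µM mitoxantrone; hits displace the dye from DNA and so lower well fluorescence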
PRMT1 confirm: PRMT1 (human) inhibition, FP confirmation | inhibition, % at 2.79 µM | hit rate 42% among 3,300 | shares compounds with PRMT1 inh | recombinant His-PRMT1, activity-based probe fluorescence polarization;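 active = mean inhibition across replicates above the hit cutoff derived for the earlier primary screen, cut at about 22% in these data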
Active calls of the source: *.

For CC(C)(C)NC(=S)/N=C(\N)N[N+](=O)[O-] the results were PRMT1 inh -8, DAGLB inhibitor 2, LEDGF integ inh 3, rCAG binder -3, mABHD4 FP 0 and HTRA1 inh -17.
For Cc1ccc(/C=C2\C(=O)NC(=S)N(c3ccc(F)cc3)C2=O)s1 the results were PRMT1 inh 11, DAGLB inhibitor 7, LEDGF integ inh 3, rCAG binder 28, mABHD4 FP -8 and HTRA1 inh -20.
`CCOC(=O)[C@]12Cc3ccccc3[C@H]1N(C)C(=O)c1cc(OC)ccc12` gave PRMT1 inh 3, LEDGF integ inh -2, rCAG binder 1 and mABHD4 FP 5.
For Cc1cc(=O)[nH]c(SCc2nc3ccccc3c(=O)n2-c2ccccc2C)n1 the results were PRMT1 inh 2, DAGLB inhibitor -2, LEDGF integ inh 0, rCAG binder 3, mABHD4 FP 2 and HTRA1 inh -8.
Screening CCOC(=O)[C@]12Cc3c(cc(OC)c(OC)c3OC)[C@H]1N(C)C(=O)c1cc(OC)ccc12 returned PRMT1 inh 2, LEDGF integ inh -2, rCAG binder 0 and mABHD4 FP 4.
For O=P(Nc1cccc(F)c1)(Oc1ccccc1F)Oc1ccccc1F the results were PRMT1 inh -1, DAGLB inhibitor -1, LEDGF integ inh 2, rCAG binder -5, mABHD4 FP -23 and HTRA1 inh -41.
`COc1cc2c(cc1O)C[C@H]1NCCc3cc4c(c-2c31)OCO4` gave PRMT1 inh 0, DAGLB inhibitor 5, LEDGF integ inh 1, rCAG binder 21, mABHD4 FP 14 and HTRA1 inh 19.
Screening O=C1CC(=O)N(Cc2ccccc2)C(=O)N1Cc1ccccc1 returned PRMT1 inh -4, DAGLB inhibitor 12, LEDGF integ inh 5, rCAG binder 46*, mABHD4 FP -5, HTRA1 inh -28, rCAG binder conf 9 and dCAG dye counter 6.3*.
`O=C1NC(=O)N(Cc2ccc(F)cc2)C(=O)/C1=C\c1ccc(N2CCCC2)cc1` gave PRMT1 inh 11, DAGLB inhibitor 10, LEDGF integ inh 3, rCAG binder 17, mABHD4 FP -49 and HTRA1 inh -10.
Screening O=C1NC(=O)N(Cc2ccc(F)cc2)C(=O)/C1=C\c1ccc([N+](=O)[O-])s1 returned PRMT1 inh 39*, DAGLB inhibitor 32, LEDGF integ inh 5, rCAG binder 93*, mABHD4 FP -65, HTRA1 inh 43*, rCAG binder conf 79*, dCAG dye counter 40* and PRMT1 confirm 72*.
Screening Cc1cc(OCC(=O)N[C@@H](Cc2ccccc2)C(=O)O)c2c3c(c(=O)oc2c1)CCCC3 returned PRMT1 inh -2, DAGLB inhibitor 2, LEDGF integ inh -1, rCAG binder 46*, mABHD4 FP 4, HTRA1 inh -12, rCAG binder conf 37* and dCAG dye counter 7.9*.
O=C1NC(=O)N(CCC2=CCCCC2)C(=O)/C1=C\c1cccs1 was read as PRMT1 inh 31*, DAGLB inhibitor 22, LEDGF integ inh 2, rCAG binder 42*, mABHD4 FP -28, HTRA1 inh -1, rCAG binder conf 6, dCAG dye counter 3 and PRMT1 confirm 18.
COc1ccc(CN2C(=O)NC(=O)/C(=C/c3ccc([N+](=O)[O-])s3)C2=O)cc1 was read as PRMT1 inh 31*, DAGLB inhibitor 29, LEDGF integ inh 4, rCAG binder 94*, mABHD4 FP -82, HTRA1 inh 34, rCAG binder conf 94*, dCAG dye counter 72* and PRMT1 confirm 66*.
O=C1NC(=O)N(c2cccc(Cl)c2)C(=O)/C1=C\c1ccc(Sc2nc3ccccc3[nH]2)o1 was read as PRMT1 inh 33*, DAGLB inhibitor 26, LEDGF integ inh 20*, rCAG binder 72*, mABHD4 FP -281, HTRA1 inh -97, rCAG binder conf 50*, dCAG dye counter 22* and PRMT1 confirm 42*.
CCn1c(O)c(C=NCCN2CCOCC2)c(=O)[nH]c1=S was read as PRMT1 inh 3, DAGLB inhibitor -1, LEDGF integ inh 0, rCAG binder -2, mABHD4 FP -5 and HTRA1 inh -2.
CCOc1nc(NC(C)C)nc(N2CC3CC(C2)c2cccc(=O)n2C3)n1 (stereo unspecified) was read as PRMT1 inh 1, DAGLB inhibitor 0, LEDGF integ inh -1, rCAG binder -4, mABHD4 FP 1 and HTRA1 inh -2.
For NC(N)=Nc1ccc2[nH]c3c(c2c1)C[C@@]1(O)[C@H]2Cc4ccc(O)c5c4[C@@]1(CCN2CC1CC1)[C@H]3O5 the results were DAGLB inhibitor 1 and HTRA1 inh 3.
COc1ccc(/C=C2/C(=O)N(Cc3ccco3)C(=O)N(C(C)C)C2=O)cc1 was read as PRMT1 inh 5, DAGLB inhibitor 16, LEDGF integ inh 33*, rCAG binder 60*, mABHD4 FP -48, HTRA1 inh -8, rCAG binder conf 77* and dCAG dye counter 41*.
Screening Cn1cccc1/C=C1\C(=O)NC(=O)N(Cc2ccccc2Cl)C1=O returned PRMT1 inh 8, DAGLB inhibitor 14, LEDGF integ inh 4, rCAG binder 46*, mABHD4 FP 5, HTRA1 inh 21, rCAG binder conf 10 and dCAG dye counter 4.
Cc1ccc(/C=C2\C(=O)NC(=S)N(c3ccccc3F)C2=O)s1 was read as PRMT1 inh 3, DAGLB inhibitor 7, LEDGF integ inh 1, rCAG binder 35*, mABHD4 FP -212, HTRA1 inh -24, rCAG binder conf 16 and dCAG dye counter 8.2*.
For NC(=O)C1CCN(/C=C2\C(=O)NC(=O)N(Cc3ccco3)C2=O)CC1 the results were PRMT1 inh 1, DAGLB inhibitor 2, LEDGF integ inh -1, rCAG binder -1, mABHD4 FP 7 and HTRA1 inh 2.
